# In ChEMBL document CHEMBL3085734, “Indole diterpene alkaloids as novel inhibitors of the Wnt/β-catenin pathway in breast cancer cells” (Eur J Med Chem, 2013):
# pEC50, pIC50: −log10 of the molar value. Calls of active or inactive are those of the source. The calls are words filed in the database; no cut-off is given here.
# How the values were obtained:
# MDA-MB-231 [1] = experiment: Antiinvasive activity against human MDA-MB-231 cells at 7.5 to 15 uM after 24 hrs by cultrex BME assay
# MDA-MB-231 [2] = experiment: Antimigratory activity against human MDA-MB-231 cells after 24 hrs by wound-healing assay; assay type: functional, cell-based; conditions: MDA-MB-231, 24 h
# In short: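 Confluent MDA-MB-231 monolayers scratched with a pipette tip, then washed. Compounds added in 0.5% FBS medium, in triplicate, for 24 h. Cells then fixed and stained with Diff-Quick. Cells that migrated into the wound were counted in at least five random fields at 400X.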
# MDA-MB-231 [3] = experiment: Antiproliferative activity against human MDA-MB-231 cells after 72 hrs by MTT assay; assay type: functional, cell-based; conditions: MDA-MB-231, 72 h
# In short: (§1)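 Seeding: MCF-7 at 10×10³ and MDA-MB-231 at 8×10³ cells/well, attached overnight. Medium: serum-free RPMI for MCF-7 and RPMI with 5% FBS for MDA-MB-231, with graded compound doses, for 72 h at 37°C. Readout: MTT (1 mg/mL) for 4 h, formazan dissolved in DMSO, absorbance at 570 nm. Cell numbers taken from a standard curve as % survival versus DMSO. IC50 obtained by nonlinear regression. Final DMSO ≤0.2%.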
# MCF7 = experiment: Antiproliferative activity against human MCF7 cells after 72 hrs by MTT assay; assay type: functional, cell-based; conditions: MCF7, 72 h
# In short: as §1
# Mus musculus [4] = experiment: Toxicity in CD-1 mouse assessed as incidence of tremor at 19.6 mg/kg, ip measured every 10 to 15 mins for 8 hrs up to day 14; assay type: organism-based; set-up: dose 19.6 mg/kg, route intraperitoneal; conditions: in vivo
# In short: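 Male CD-1 mice (18–22 g), housed individually. Compounds given ip in DMSO diluted with saline (DMSO ≤2.0 µL/g). Up-and-Down Procedure per EPA 870.1100: sigma 0.33, starting dose 1.92 mg/kg, changed in 3.2-fold steps by tremor response, range 0.19–19.6 mg/kg. Observed every 10–15 min for 1 h, hourly for 8 h, then daily to day 14. Tremor EC50 calculated with AOT425StatPgm.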
# [5] = molecular target: Calcium-activated potassium channel slo-1 (Caenorhabditis elegans, UniProt Q95V25); experiment: Inhibition of wild type L4 larval stage of Caenorhabditis elegans N2 bristol BK channel assessed as induction of reversal locomotion at 1 uM after 42 hrs
# In short: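 30–40 synchronized L1 larvae of wild-type N2 placed on OP50-seeded NGM plates containing 1.0 µM compound or DMSO. Incubated 42 h at 20°C. L4 worms then moved to unseeded NGM and acclimatized 1 min before reversals were counted, at least 10 worms per treatment. slo-1(js379) strain NM1968 served as positive control.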
# MDA-MB-231 [6] = experiment: Inhibition of Wnt/beta-catenin signaling pathway in human MDA-MB-231 cells assessed as decrease in expression of beta-catenin level at 7.6 uM after 48 hrs by DAPI staining-based confocal laser scanning microscopy; assay type: cell-based
# In short: (§2)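 MDA-MB-231 cells seeded at 5×10⁴/chamber and attached overnight in 10% FBS. Treated 48 h in 0.5% FBS medium. Cells fixed in −20°C methanol and blocked with 2% BSA-TBST. Stained with anti-total β-catenin (1:300, overnight at 4°C), then Alexa Fluor 594 secondary, with DAPI counterstain. Confocal imaging at 200X; red intensity compared with untreated control. Duplicate chambers, experiments repeated at least three times.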
# Mus musculus [7] = experiment: Toxicity in CD-1 mouse assessed as incidence of tremor at 0.60 mg/kg, ip measured every 10 to 15 mins for 8 hrs up to day 14; assay type: organism-based; set-up: dose 0.6 mg/kg, route intraperitoneal; conditions: in vivo, 0.6 mg/kg
# In short: (§3)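 Male CD-1 mice (18–22 g), housed singly 3 days beforehand, given a single i.p. dose of DMSO stock diluted in saline (DMSO ≤2.0 µL/g); vehicle controls. Up-and-Down Procedure per EPA 870.1100 (sigma 0.33): start 1.92 mg/kg, then ×3.2 up or down according to tremor response, range 0.19–19.6 mg/kg. Tremors scored over 14 days; EC50 from AOT425StatPgm.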
# Mus musculus [8] = experiment: Toxicity in ip dosed CD-1 mouse assessed as incidence of tremor measured every 10 to 15 mins for 8 hrs up to day 14; assay type: organism-based
# In short: as §3
# Mus musculus [9] = experiment: Toxicity in CD-1 mouse assessed as incidence of tremor at 0.19 mg/kg, ip measured every 10 to 15 mins for 8 hrs up to day 14; assay type: organism-based; set-up: dose 0.19 mg/kg, route intraperitoneal; conditions: in vivo
# In short: as §3
# Mus musculus [10] = experiment: Toxicity in CD-1 mouse assessed as incidence of tremor at 1.92 mg/kg, ip measured every 10 to 15 mins for 8 hrs up to day 14; assay type: organism-based; set-up: dose 1.92 mg/kg, route intraperitoneal; conditions: in vivo
# In short: as §3
# MDA-MB-231 [11] = experiment: Inhibition of Wnt/beta-catenin signaling pathway in human MDA-MB-231 cells assessed as decrease in expression of beta-catenin level at 19 uM after 48 hrs by DAPI staining-based confocal laser scanning microscopy; assay type: cell-based
# In short: (§4)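 MDA-MB-231 cells, 5 × 10^4 per chamber (2 replicates/group), attached overnight in 10% FBS medium, then treated 48 h in 0.5% FBS medium (final DMSO ≤0.2%). Methanol-fixed at −20 °C, blocked in 2% BSA-TBST, anti-total β-catenin (1:300, overnight 4 °C), Alexa Fluor 594 secondary, DAPI counterstain. Confocal imaging at 200X; red intensity compared with vehicle; ≥3 independent repeats.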
# [12] = Inhibition of Wnt/beta-catenin signaling pathway in mouse C2C12 cells assessed as induction of nuclear translocation of beta-catenin after 24 hrs by propidium iodide staining-based laser scanning cytometry; assay type: cell-based; conditions: C2C12, 24 h
# MDA-MB-231 [13] = experiment: Inhibition of Wnt/beta-catenin signaling pathway in human MDA-MB-231 cells assessed as decrease in expression of beta-catenin level at 8 uM after 48 hrs by DAPI staining-based confocal laser scanning microscopy; assay type: cell-based
# In short: as §4
# MDA-MB-231 [14] = experiment: Inhibition of Wnt/beta-catenin signaling pathway in human MDA-MB-231 cells assessed as decrease in expression of beta-catenin level at 48.2 uM after 48 hrs by DAPI staining-based confocal laser scanning microscopy; assay type: cell-based
# In short: as §2
# MDA-MB-231 [15] = experiment: Inhibition of Wnt/beta-catenin signaling pathway in human MDA-MB-231 cells assessed as decrease in expression of beta-catenin level at 9.6 uM after 48 hrs by DAPI staining-based confocal laser scanning microscopy; assay type: cell-based
# In short: as §4
# Calcium-activated potassium channel slo-1, sequence (Q95V25 whole entry): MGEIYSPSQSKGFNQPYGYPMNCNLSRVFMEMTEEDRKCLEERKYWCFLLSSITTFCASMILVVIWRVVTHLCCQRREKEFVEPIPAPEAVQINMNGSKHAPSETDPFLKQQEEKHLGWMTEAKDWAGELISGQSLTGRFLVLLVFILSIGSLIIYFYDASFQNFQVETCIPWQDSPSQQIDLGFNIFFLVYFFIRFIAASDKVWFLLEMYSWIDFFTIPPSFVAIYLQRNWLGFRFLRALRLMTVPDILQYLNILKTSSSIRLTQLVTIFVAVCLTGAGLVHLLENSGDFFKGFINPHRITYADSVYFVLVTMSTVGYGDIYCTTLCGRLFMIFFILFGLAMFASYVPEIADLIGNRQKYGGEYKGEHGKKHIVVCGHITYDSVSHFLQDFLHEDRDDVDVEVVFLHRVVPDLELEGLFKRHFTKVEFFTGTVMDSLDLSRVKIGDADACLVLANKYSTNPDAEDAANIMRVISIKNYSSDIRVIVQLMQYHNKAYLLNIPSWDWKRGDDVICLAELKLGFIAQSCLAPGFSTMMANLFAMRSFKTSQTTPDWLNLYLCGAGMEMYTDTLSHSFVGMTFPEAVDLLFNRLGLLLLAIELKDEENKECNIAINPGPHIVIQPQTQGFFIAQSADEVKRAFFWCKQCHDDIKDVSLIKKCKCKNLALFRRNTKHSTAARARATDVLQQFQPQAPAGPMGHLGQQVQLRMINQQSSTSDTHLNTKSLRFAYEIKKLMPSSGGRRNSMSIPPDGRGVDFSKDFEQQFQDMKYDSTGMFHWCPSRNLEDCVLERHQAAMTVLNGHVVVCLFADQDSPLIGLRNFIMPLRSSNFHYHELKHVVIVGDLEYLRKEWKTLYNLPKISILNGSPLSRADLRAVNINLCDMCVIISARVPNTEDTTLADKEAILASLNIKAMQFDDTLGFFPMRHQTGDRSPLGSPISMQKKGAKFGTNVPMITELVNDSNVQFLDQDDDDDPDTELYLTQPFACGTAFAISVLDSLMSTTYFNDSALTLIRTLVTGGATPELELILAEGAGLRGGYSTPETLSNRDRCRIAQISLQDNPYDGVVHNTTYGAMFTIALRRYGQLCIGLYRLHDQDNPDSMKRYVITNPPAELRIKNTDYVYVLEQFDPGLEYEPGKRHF
Compound,pIC50 (MDA-MB-231 [2]),pIC50 (MDA-MB-231 [3]),pIC50 (MCF7),inhibition (INH) [5],Activity (MDA-MB-231 [1]),further results
CC(C)(O)[C@@H]1CC[C@]2(C)[C@H](CC[C@@]3(C)[C@H]2CC[C@H]2Cc4c([nH]c5ccccc45)[C@@]23C)O1 [PASPALINE],–,–,–,Not Active,–,inhibition (MDA-MB-231 [6]): Active
C=C1Cc2c(Br)cc3[nH]c4c5c3c2[C@H]2[C@@H]1C[C@H]2C(C)(C)O[C@H]5[C@@H]1CC[C@@]2(O)[C@@]35O[C@@H]3[C@@H](O)[C@@H](C(=C)C)O[C@H]5CC[C@]2(C)[C@@]41C,–,–,–,–,–,Activity (Mus musculus [7]): Non-toxic; Activity (Mus musculus [4]): Toxic; EC50 (Mus musculus [8]): 3.43 mg/kg
C=C(C)[C@H]1O[C@H]2CC[C@@]3(C)[C@@](O)(CC[C@H]4[C@@H]5OC(C)(C)[C@@H]6C[C@@H]7C(=C)Cc8c(Cl)cc9[nH]c(c5c9c8[C@@]76OO)[C@@]43C)[C@]23O[C@@H]3[C@H]1O,< 4.30,< 4.30,< 4.30,–,Active,–
C=C(C)[C@H]1O[C@H]2CC[C@@]3(C)[C@@](O)(CC[C@H]4[C@@H]5OC(C)(C)[C@H]6C[C@@H]7C(=C)Cc8c(Cl)cc9[nH]c(c5c9c8[C@@]76O)[C@@]43C)[C@]23O[C@@H]3[C@H]1O [PENITREM A],–,–,–,Active,–,Activity (Mus musculus [9]): Non-toxic; Activity (Mus musculus [10]): Toxic
CC(C)=CCC[C@]1(C)[C@@H](O)CC[C@@]2(C)[C@H]1CC[C@H]1Cc3c([nH]c4ccccc34)[C@@]12C [EMINDOLE SB],–,–,–,Not Active,–,inhibition (MDA-MB-231 [11]): Active
C=C(C)[C@H]1O[C@H]2CC[C@@]3(C)[C@@](O)(CC[C@H]4[C@@H]5OC(C)(C)[C@@H]6C[C@@H]7C(=C)Cc8c(Cl)cc9[nH]c(c5c9c8[C@@]76O)[C@@]43C)[C@]23O[C@@H]3[C@H]1OC,< 4.30,< 4.30,4.64,–,Active,–
C=C(C)[C@H]1O[C@H]2CC[C@@]3(C)[C@@](O)(CC[C@H]4[C@@H]5OC(C)(C)[C@H]6C[C@@H]7C(=C)Cc8c(Cl)cc9[nH]c(c5c9c8[C@@]76O)[C@@]43C)[C@@]23O[C@H]3[C@H]1O [PENITREM A],5.06,5.01,4.92,–,Active,pEC50 [12]: 6.01; inhibition (MDA-MB-231 [13]): Active
C=C1Cc2c(Cl)cc3[nH]c4c5c3c2[C@@]2(O)[C@@H]1C[C@H]2C(C)(C)O[C@H]5[C@@H]1CC[C@@]2(O)[C@@]35O[C@@H]3[C@H](O)O[C@H]5CC[C@]2(C)[C@@]41C,4.32,4.36,4.88,Not Active,Active,inhibition (MDA-MB-231 [14]): Active; Activity (Mus musculus [4]): ND(Insoluble)
C=C1Cc2c(Cl)cc3[nH]c4c5c3c2[C@@]2(O)[C@@H]1C[C@H]2C(C)(C)O[C@H]5[C@@H]1CC[C@@]2(O)[C@@]35O[C@@H]3[C@@](O)(/C=C(/C)COC(C)=O)O[C@H]5CC[C@]2(C)[C@@]41C,< 4.30,5.00,4.49,–,–,–
C=C(C)[C@H]1O[C@H]2CC[C@@]3(C)[C@@](O)(CC[C@H]4[C@@H]5OC(C)(C)[C@@H]6C[C@@H]7C(=C)Cc8c(Br)cc9[nH]c(c5c9c8[C@@]76O)[C@@]43C)[C@]23O[C@@H]3[C@H]1O,–,–,–,Not Active,–,Activity (Mus musculus [9]): Non-toxic; Activity (Mus musculus [7]): Toxic; inhibition (MDA-MB-231 [15]): Active; Activity (Mus musculus [10]): Toxic; EC50 (Mus musculus [8]): 0.32 mg/kg

# Continued, in another order:
pIC50 (MDA-MB-231 [2]),pIC50 (MDA-MB-231 [3]),pIC50 (MCF7),inhibition (INH) [5],Compound,Activity (MDA-MB-231 [1]),further results
< 4.30,< 4.30,–,–,C=C(C)[C@H]1O[C@H]2CC[C@@]3(C)[C@@](O)(CC[C@H]4[C@@H]5OC(C)(C)[C@@H]6C[C@@H]7C(=C)Cc8c(Cl)cc9c(c5c(n9C)[C@@]43C)c8[C@@]76O)[C@]23O[C@@H]3[C@H]1O,Active,–
< 4.30,4.86,< 4.30,Not Active,C=C(C)[C@H]1O[C@H]2CC[C@@]3(C)[C@@](O)(CC[C@H]4[C@@H]5OC(C)(C)[C@@H]6C[C@@H]7C(=C)Cc8c(Cl)cc9[nH]c(c5c9c8[C@@]76O)[C@@]43C)[C@]23O[C@@H]3[C@H]1OC(=O)c1ccccc1,Active,Activity (Mus musculus [4]): ND(Insoluble)
< 4.30,< 4.30,< 4.30,Not Active,C=C(C)[C@H]1O[C@H]2CC[C@@]3(C)[C@@](O)(CC[C@H]4[C@@H]5OC(C)(C)[C@@H]6C[C@@H]7C(=C)Cc8c(Cl)cc9c(c5c(n9C)[C@@]43C)c8[C@@]76O)[C@]23O[C@@H]3[C@H]1OC,Active,Activity (Mus musculus [4]): ND(Insoluble)
< 4.30,< 4.30,< 4.30,–,C=C(C)[C@H]1O[C@H]2CC[C@@]3(C)[C@@](O)(CC[C@H]4[C@@H]5OC(C)(C)[C@@H]6C[C@@H]7C(=C)Cc8c(Cl)cc9c(c5c(n9Cc5cccc(OC)c5)[C@@]43C)c8[C@@]76O)[C@]23O[C@@H]3[C@H]1OCc1cccc(OC)c1,Active,–
< 4.30,< 4.30,< 4.30,–,C=C(C)[C@H]1O[C@H]2CC[C@@]3(C)[C@@](O)(CC[C@H]4[C@@H]5OC(C)(C)[C@@H]6C[C@@H]7C(=C)Cc8c(Cl)cc9[nH]c(c5c9c8[C@@]76O)[C@@]43C)[C@]23O[C@@H]3[C@H]1OCc1ccccc1,–,–
